Most compounds without a hit are left out; they make up all but 9.8% or so of the library.
PMI activator: increases human mannose-6-phosphate isomerase activity; activation factor at 20 µM; P34949; purified human PMI, coupled resazurin fluorescence, 20 min; hits give high values; 1 = vehicle control, 0 substrate-free wells; actives 0.005% (n = 190,000);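 active = activation factor of 2 or more at 20 µM, relative to plate controls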
Target sequence (P34949 whole entry, looked up): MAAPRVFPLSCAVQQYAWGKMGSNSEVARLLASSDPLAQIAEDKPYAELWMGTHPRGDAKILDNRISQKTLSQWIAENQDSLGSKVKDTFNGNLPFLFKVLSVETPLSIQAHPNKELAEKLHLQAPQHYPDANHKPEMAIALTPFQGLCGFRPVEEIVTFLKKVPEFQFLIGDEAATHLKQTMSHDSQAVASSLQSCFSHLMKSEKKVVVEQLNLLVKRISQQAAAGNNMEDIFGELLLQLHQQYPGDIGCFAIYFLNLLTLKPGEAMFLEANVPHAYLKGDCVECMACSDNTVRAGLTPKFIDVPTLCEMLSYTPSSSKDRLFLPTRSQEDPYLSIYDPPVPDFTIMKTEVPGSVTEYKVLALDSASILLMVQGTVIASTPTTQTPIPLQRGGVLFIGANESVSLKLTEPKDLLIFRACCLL
WT yeast gro inh: growth inhibition of WT yeast, mitochondrial fusion screen | mitochondrial fusion phenotypic screen, WT strain | inhibition, % at 10 µM | actives 2.1% (n = 190,000) | AID 1362; in the data active = inhibition above about 58%; tested in S. cerevisiae
Rad51 HR inh: Rad51 (human) homologous recombination inhibition; Q06609; hRad51 DNA strand exchange, fluorescence dequenching; inhibition, % at 10 µM; actives 0.085% (n = 200,000); AID 1385;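 active = inhibition above 40% at the single screening dose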
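Test system: preformed human Rad51 ssDNA filaments; also added: Donor/quencher-labelled 47-bp dsDNA substrate; doses: 10 µM final, single point; times: 37 °C 15-min filament assembly, 30-min compound preincubation, 15-min exchange; detection: FRET fluorescence dequenching, excitation 485 nm, emission 520 nm; read-out basis: Fluorescence-based percent inhibition, control- and blank-normalised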
Calpain2 inh: inhibitors of pig calpain II; inhibition, % at 16 µM; actives 0.37% (n = 220,000); purified calpain II, fluorogenic peptide substrate, 30 min; AID 1236;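 active = inhibition above about 50%, limit read from the data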
PMI act hi M6P: PMI (human) activation, high substrate | actives 0.34% (n = 190,000) | activation factor at 20 µM | P34949 | AID 1216 | coupled PMI enzyme assay, resazurin fluorescence, 20 min; hits give high values; 1 = untreated enzyme, 0 = substrate-free blank;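 active = activation factor of 2 or more at 20 µM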
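Material: human phosphomannose isomerase with PGI, G6PDH, diaphorase coupling enzymes. Quantity: 15 ng/mL PMI. Medium: HEPES pH 7.4 buffer with MgCl2 and Tween-20. Reagent: Near-saturating mannose-6-phosphate, 1.0 mM. Compound: 20 µM single dose. Times: enzyme reaction with compound 20 min at room temperature. Detection: resorufin fluorescence at Ex 544/Em 590 nm.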
L major viab: Leishmania major promastigote growth inhibition; Leishmania major promastigotes, resazurin fluorescence viability; inhibition, % at 10 µM; actives 9% (n = 200,000); AID 1063; in the data active = inhibition above about 50%;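 also: promastigotes grown with compound for 44 hours at 28 °C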
Hits are given with their value; n = inactive; x = no result given.

SMILES	PMI activator	WT yeast gro inh	Rad51 HR inh	Calpain2 inh	PMI act hi M6P	L major viab
CCOC(=O)CSc1nnc(CNc2ccc(Cl)cc2)n1-c1ccccc1	n	n	n	n	n	n
COc1ccccc1C(O)P(=O)(OC1CCCCC1)OC1CCCCC1 (stereo not drawn)	x	x	x	n	x	x
COC(=O)[C@H](C)NC(=O)Nc1cccc(Br)c1	x	x	n	n	x	x
CCOC(=O)C(C)/C(C)=N/NC(N)=S (stereo not drawn)	n	n	n	n	n	61
Cc1cc(C)c(NC(=O)NC(=O)C(Cl)(Cl)Cl)c(C)c1	n	n	n	n	n	n
O=C(CN1CCN(Cc2ccc3c(c2)OCO3)CC1)Nc1ccc2c(c1)OCO2	n	n	n	n	n	92
CCn1c2ccccc2c2cc(N=C3SC(CC(=O)Nc4ccccc4OC)C(=O)N3CCOC)ccc21 (stereo not drawn)	n	n	n	n	n	n
OC1(c2ccc3c(c2)OCO3)CCN(Cc2ccc(F)cc2)CC1	x	x	n	n	x	x
CC1(C)CC(=O)C(C2C3=C(CC(C)(C)CC3=O)Oc3ccccc32)C(=O)C1 (stereo not drawn)	x	x	n	n	x	x
CC(=O)NC(N(C#N)c1nc(Cl)nc(N(C)C)n1)C(Cl)(Cl)Cl (stereo not drawn)	x	x	n	n	x	x
O=S(=O)(c1ccc(Cl)cc1)N1CCN(C2CCN(Cc3ccccc3)CC2)CC1	n	n	n	n	n	99
CC1CCN(CCC(=O)Nc2ccc3c(c2)CCC3)CC1	n	n	n	n	n	84
Cc1cccc(NC(=O)c2ccc(N3CCCCC3)c([N+](=O)[O-])c2)n1	n	78	x	n	n	n
Cc1cc(=O)[nH]c(-n2ncc(C#N)c2N)n1	n	n	n	n	n	n
Cc1ncc(CN2CCN(Cc3ccccc3)C(CCO)C2)s1 (stereo not drawn)	n	n	x	n	n	n
COc1cc(/C=N/NC(=O)CC2(C)OCCCO2)ccc1OCc1ccc(Cl)cc1Cl	n	n	n	n	n	n
COc1ccc(-c2noc(CCC(=O)NCCCN3CCN(c4ccc(F)cc4)CC3)n2)cc1	n	n	n	n	n	n
Nc1ccc(N2CCCCCC2)cc1	n	n	n	n	n	100
COCCN1C=C(C(=O)OC)C(c2cc(Br)c(OC)c(OC)c2)C(C(=O)OC)=C1	n	n	n	n	n	100
S=C(c1ccc(N2CCCC2)cc1)N1CCCCC1	n	n	n	64	n	88
Cc1ccc(S(=O)(=O)c2c(N)n(CCC(C)C)c3nc4ccccc4nc23)cc1	n	n	n	n	n	69
CCOc1ccc(S(=O)(=O)NCc2ccc(C)cc2)c2cccnc12	n	n	x	n	n	98
COc1ccc(C(=O)CSc2nc(C(C)(C)C)nc3ccccc23)cc1	n	n	n	53	n	n
COc1ccc(S(=O)(=O)Nc2ccc(S(=O)(=O)Nc3ccc(F)cc3)cc2)cc1C	n	n	n	n	n	n
COCCCN1CN(S(=O)(=O)c2ccc(Cl)cc2)c2nc3ccccc3nc21	n	n	n	n	n	59.2
SMILES	PMI activator	WT yeast gro inh	Rad51 HR inh	Calpain2 inh	PMI act hi M6P	L major viab
Oc1c(C(c2ccccn2)N2CCCCC2)cc(Cl)c2cccnc12 (stereo not drawn)	n	n	n	n	n	74
COc1ccc(C(=O)Cn2c(C(=O)/C=C/c3ccccc3)nc3ccccc32)cc1	n	n	n	n	n	89
C=CCN(CC=C)S(=O)(=O)c1ccc(NC(=S)NC(=O)Cc2ccc(OC)cc2)cc1	n	n	n	n	n	62
COc1ccc(NC(=S)NC(NC(=O)c2cccc(C)c2)C(Cl)(Cl)Cl)c([N+](=O)[O-])c1 (stereo not drawn)	n	n	n	n	n	n
Cc1cc(=O)[nH]c(NN=C2C3CC4CC(C3)CC2C4)n1	x	x	n	n	x	x
Cc1cccc(N2CCN(C(c3ccncc3)c3nnnn3C(C)(C)C)CC2)c1C (stereo not drawn)	n	n	n	n	n	86.7
COc1ccccc1NC(=O)N(Cc1ccco1)Cc1cc2cc(C)cc(C)c2[nH]c1=O	n	n	n	n	n	63
Cc1cccc(C)c1NC(=S)NC1CCCCC1	n	70.2	n	n	n	n
O=C(O)CC1(O)C(=O)N(Cc2ccccc2)c2ccccc21 (stereo not drawn)	n	n	n	n	n	n
CCN1/C(=C/C(C)=O)Sc2ccc(OC)cc21	n	n	n	n	n	n
Cc1noc(NC(=O)c2ccccc2C(F)(F)F)c1C#N	n	n	n	n	n	n
OC(COCc1ccc2c(c1)OCO2)CN1CCN(Cc2ccccc2)CC1 (stereo not drawn)	n	n	n	n	n	89
COc1cc(CC(=O)NNC(=O)c2cc(C)oc2C)cc(OC)c1OC	n	n	n	n	n	n
O=C(Cc1ccccc1)N1CCCC(c2nc(-c3ccc(S(=O)(=O)N4CCCC4)cc3)no2)C1 (stereo not drawn)	n	n	n	n	n	99
O=C(CCCNS(=O)(=O)c1ccc(Cl)c(Cl)c1)NCCc1ccccn1	n	n	n	n	n	n
CCN(CC)N=Nc1[nH]nc2nc(C)cc(C)c12	n	n	n	n	2	n
CCN(CC)S(=O)(=O)c1ccc(/C=C/C(=O)Nc2ccc(N3CCOCC3)cc2)cc1	x	x	n	n	x	x
O=C(COC(=O)c1ccc([N+](=O)[O-])s1)NCc1ccc(F)cc1	n	n	n	n	n	n
COc1ccccc1CN(Cc1nc2ccccc2c(=O)[nH]1)S(=O)(=O)c1ccc2ccccc2c1	n	n	n	n	n	90
C=CCn1c(=O)/c(=C/c2ccc(Cl)cc2)s/c1=C(/C#N)c1nnc2n1CCCCC2	n	n	n	n	n	94.1
Cc1ccc(C(c2nnnn2C2CCCC2)N2CCN(c3nc4ccccc4s3)CC2)cc1 (stereo not drawn)	x	x	n	x	x	94.7
N#CCCN(C(=S)NC(=O)c1ccco1)c1ccccc1F	n	n	n	n	n	n
O=C(c1ccc(CN2CCOCC2)cc1)N1CCN(Cc2ccccc2)CC1	n	n	n	n	n	76
N#CCCn1cc(C=O)c(-c2cccs2)n1	n	n	x	n	n	n
CC(CC(=O)c1cccs1)CC(=O)c1cccs1	n	n	n	n	n	n
CCc1nnc(NC(=O)CCC(=O)N2CCN(C3c4ccccc4-c4ccccc43)CC2)s1	n	n	n	n	n	51
COc1ccc(OCCSc2nnc(C)n2-c2ccccc2)cc1	n	n	n	n	n	n
CCn1cc(CNC(=O)/C=C/c2ccc([N+](=O)[O-])cc2)cn1	n	n	n	n	n	n
Cc1cccc(NC(=S)N(CCN(C)C)Cc2cc3cc(C)cc(C)c3[nH]c2=O)c1	n	n	n	n	n	98
N#C/C(=C\c1c(N(Cc2ccccc2)Cc2ccccc2)nc2ccccn2c1=O)C(N)=O	n	n	n	n	n	n

Screening results as filed in PubChem BioAssay.
